Test results: ChEMBL document CHEMBL1141797, “Norsesquiterpenes from the brown alga Dictyopteris divaricata” (J Nat Prod, 2005)

Key:
Type in all cases: functional, cell-based
[1] = test system: A549; assay: Cytotoxicity against human A549 cells by MTT method
Procedure, shortened: (§1)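 MTT colorimetric read-out of cell viability, expressed as IC50 in µg/mL. Human tumour lines by origin: A549 lung adenocarcinoma, BGC-823 stomach cancer, MCF-7 breast cancer, Bel7402 hepatoma, HCT-8 colon cancer.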

[2] = test system: BGC-823; assay: Cytotoxicity against human BGC823 cells by MTT method; procedure, shortened: as §1
[3] = test system: MCF7; assay: Cytotoxicity against human MCF7 cells by MTT method; procedure, shortened: as §1
[4] = test system: Bel-7402; assay: Cytotoxicity against human Bel7402 cells by MTT method; procedure, shortened: as §1
[5] = test system: HCT-8; assay: Cytotoxicity against human HCT8 cells by MTT method; procedure, shortened: as §1

Measured: IC50

CC(C)[C@@H]1CC[C@@H](C)[C@]2(O)CC(=O)C=C12
> 10 µg/mL: [1] | [2] | [3] | [4] | [5]

CC(C)[C@H]1CC[C@H](C)C2=CC(=O)C[C@@]21O
> 10 µg/mL: [1] | [2] | [3] | [4] | [5]

CC(C)[C@@H]1CC[C@@H](C)[C@]2(O)CCC(=O)C=C12
> 10 µg/mL: [1] | [2] | [3] | [4] | [5]

CC(C)[C@@H]1CC[C@@H](C)[C@@]2(O)CC(=O)C=C12
> 10 µg/mL: [1] | [2] | [3] | [4] | [5]
